In ChEMBL document CHEMBL1629640, “Antimicrobial activities of jadomycin B and structurally related analogues” (2009):
Values after ≈ are worked out from the molar mass of the structure shown.

Experiments:
[1] = test system: Staphylococcus aureus; test: Antimicrobial activity against Staphylococcus aureus C622 by broth microdilution method; format: functional
In short: (§1)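 Preliminary MIC screen by twofold serial broth microdilution in Mueller-Hinton broth, 0.5% DMSO final, with a DMSO-only control. Overnight mid-log cultures were diluted 100-fold, grown 4 h, then diluted 10−6 and added to wells. Plates were incubated overnight and growth read visually. Inhibition was defined as growth ≤ half of control. Three replicates per strain.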

[2] = test system: Staphylococcus aureus; test: Antimicrobial activity against Staphylococcus aureus Becker CP8 by broth microdilution method; format: functional; in short: as §1
[3] = test system: Pseudomonas aeruginosa; test: Antimicrobial activity against Pseudomonas aeruginosa H188 by broth microdilution method; format: functional
In short: (§2)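 Preliminary screen by broth microdilution. Jadomycins dissolved in 100% DMSO and diluted to a 2.56 mg ml−1 working stock in 5% DMSO. First well held 0.5% DMSO final, followed by twofold serial dilutions in broth. A DMSO-only control was included. Strains were grown in Mueller-Hinton broth to mid-log, diluted 100-fold, incubated 4 h, then diluted 10−6. Plates were incubated overnight and growth was read visually. MIC defined as growth ≤ half of control. Three replicates.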

[4] = test system: Staphylococcus aureus; test: Antimicrobial activity against Staphylococcus aureus 305 by broth microdilution method; format: functional; in short: as §1
[5] = test system: Staphylococcus epidermidis; test: Antimicrobial activity against Staphylococcus epidermidis C960 by broth microdilution method; format: functional; in short: as §2
[6] = test system: Bacillus subtilis; test: Antimicrobial activity against Bacillus subtilis C971 by broth microdilution method; format: functional; in short: as §2
[7] = test system: Staphylococcus aureus; test: Antimicrobial activity against methicillin-resistant Staphylococcus aureus C623 by broth microdilution method; format: functional; in short: as §1
[8] = test system: Pseudomonas aeruginosa; test: Antimicrobial activity against Pseudomonas aeruginosa H187 by broth microdilution method; format: functional; in short: as §2
[9] = test system: Staphylococcus epidermidis; test: Antimicrobial activity against Staphylococcus epidermidis isolate C621 by broth microdilution method; format: functional; in short: as §2
[10] = test system: Staphylococcus aureus; test: Antimicrobial activity against Staphylococcus aureus ATCC 55804 by broth microdilution method
[11] = test system: Enterococcus faecalis; test: Antimicrobial activity against Enterococcus faecalis C625 by broth microdilution method; format: functional; in short: as §2
[12] = test system: Staphylococcus aureus; test: Antimicrobial activity against Staphylococcus aureus 305 by CLSI method; format: functional
In short: (§3)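 MIC by CLSI broth microdilution in cation-adjusted Mueller-Hinton broth at 5 × 10^5 CFU ml−1 final (5 × 10^4 CFU/well).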

[13] = test system: Staphylococcus aureus; test: Antimicrobial activity against methicillin-resistant Staphylococcus aureus C623 by CLSI method; format: functional; in short: as §3
[14] = test system: Staphylococcus epidermidis; test: Antimicrobial activity against Staphylococcus epidermidis C960 by CLSI method; format: functional

CC[C@H]1OC(=O)[C@H](C)[C@@H](O[C@H]2C[C@@](C)(OC)[C@@H](O)[C@H](C)O2)[C@H](C)[C@@H](O[C@@H]2O[C@H](C)C[C@H](N(C)C)[C@H]2O)[C@](C)(O)C[C@@H](C)C(=O)[C@H](C)[C@@H](O)[C@]1(C)O [ERYTHROMYCIN]
MIC [1]: < 1 µg/mL
MIC [2]: < 0.25 µg/mL
MIC [3]: > 2 µg/mL
MIC [4]: < 0.25 µg/mL
MIC [5]: < 0.125 µg/mL
MIC [6]: < 0.125 µg/mL
MIC [7]: > 128 µg/mL
MIC [8]: > 2 µg/mL
MIC [9]: < 0.125 µg/mL
MIC [10]: < 0.25 µg/mL
MIC [11]: 1 µg/mL (≈ 1.36 µM)

CC[C@H](C)[C@H]1C(=O)O[C@H]2c3cc(C)cc(O)c3C3=C(C(=O)c4c(O[C@H]5C[C@@H](O)[C@@H](O)[C@H](C)O5)cccc4C3=O)N12 [JADOMYCIN B]
MIC [1]: 2 µg/mL (≈ 3.64 µM)
MIC [2]: 2 µg/mL (≈ 3.64 µM)
MIC [3]: > 128 µg/mL
MIC [12]: 4 µg/mL (≈ 7.28 µM)
MIC [4]: < 1 µg/mL
MIC [5]: < 1 µg/mL
MIC [13]: 8 µg/mL (≈ 14.6 µM)
MIC [6]: 4 µg/mL (≈ 7.28 µM)
MIC [7]: < 1 µg/mL
MIC [8]: > 128 µg/mL
MIC [9]: < 1 µg/mL
MIC [10]: 4 µg/mL (≈ 7.28 µM)
MIC [11]: 32 µg/mL (≈ 58.2 µM)
MIC [14]: 0.5 µg/mL (≈ 0.91 µM)

CSCC[C@@H]1C(=O)O[C@H]2c3cc(C)cc(O)c3C3=C(C(=O)c4c(O[C@H]5C[C@@H](O)[C@@H](O)[C@H](C)O5)cccc4C3=O)N12 [JADOMYCIN DM]
MIC [1]: 2 µg/mL (≈ 3.52 µM)
MIC [2]: 16 µg/mL (≈ 28.2 µM)
MIC [3]: > 128 µg/mL
MIC [12]: 32 µg/mL (≈ 56.4 µM)
MIC [4]: 32 µg/mL (≈ 56.4 µM)
MIC [5]: < 1 µg/mL
MIC [13]: 16 µg/mL (≈ 28.2 µM)
MIC [6]: 16 µg/mL (≈ 28.2 µM)
MIC [7]: 4 µg/mL (≈ 7.05 µM)
MIC [8]: > 128 µg/mL
MIC [9]: 2 µg/mL (≈ 3.52 µM)
MIC [10]: 64 µg/mL (≈ 113 µM)
MIC [11]: > 128 µg/mL
MIC [14]: 2 µg/mL (≈ 3.52 µM)

Cc1cc(O)c2c(c1)[C@@H]1OC(=O)[C@@H](CO)N1C1=C2C(=O)c2cccc(O[C@H]3C[C@@H](O)[C@@H](O)[C@H](C)O3)c2C1=O [JADOMYCIN DS]
MIC [1]: 8 µg/mL (≈ 15.3 µM)
MIC [2]: 8 µg/mL (≈ 15.3 µM)
MIC [3]: > 128 µg/mL
MIC [12]: 32 µg/mL (≈ 61.1 µM)
MIC [4]: 4 µg/mL (≈ 7.64 µM)
MIC [5]: 1 µg/mL (≈ 1.91 µM)
MIC [13]: 16 µg/mL (≈ 30.6 µM)
MIC [6]: 16 µg/mL (≈ 30.6 µM)
MIC [7]: 8 µg/mL (≈ 15.3 µM)
MIC [8]: > 128 µg/mL
MIC [9]: 4 µg/mL (≈ 7.64 µM)
MIC [10]: 16 µg/mL (≈ 30.6 µM)
MIC [11]: > 128 µg/mL
MIC [14]: 2 µg/mL (≈ 3.82 µM)

Cc1cc(O)c2c(c1)[C@@H]1OC(=O)[C@@H]([C@H](C)O)N1C1=C2C(=O)c2cccc(O[C@H]3C[C@@H](O)[C@@H](O)[C@H](C)O3)c2C1=O [JADOMYCIN DT]
MIC [1]: 16 µg/mL (≈ 29.8 µM)
MIC [2]: 32 µg/mL (≈ 59.5 µM)
MIC [3]: > 128 µg/mL
MIC [12]: 32 µg/mL (≈ 59.5 µM)
MIC [4]: 32 µg/mL (≈ 59.5 µM)
MIC [5]: 2 µg/mL (≈ 3.72 µM)
MIC [13]: 32 µg/mL (≈ 59.5 µM)
MIC [6]: 64 µg/mL (≈ 119 µM)
MIC [7]: 16 µg/mL (≈ 29.8 µM)
MIC [8]: > 128 µg/mL
MIC [9]: 8 µg/mL (≈ 14.9 µM)
MIC [10]: 64 µg/mL (≈ 119 µM)
MIC [11]: > 128 µg/mL
MIC [14]: 4 µg/mL (≈ 7.44 µM)

Cc1cc(O)c2c(c1)[C@@H]1OC(=O)[C@H](Cc3ccccc3)N1C1=C2C(=O)c2cccc(O[C@H]3C[C@@H](O)[C@@H](O)[C@H](C)O3)c2C1=O [JADOMYCIN F]
MIC [1]: 1 µg/mL (≈ 1.71 µM)
MIC [2]: 8 µg/mL (≈ 13.7 µM)
MIC [3]: > 128 µg/mL
MIC [12]: 4 µg/mL (≈ 6.85 µM)
MIC [4]: 4 µg/mL (≈ 6.85 µM)
MIC [5]: < 1 µg/mL
MIC [13]: 8 µg/mL (≈ 13.7 µM)
MIC [6]: 16 µg/mL (≈ 27.4 µM)
MIC [7]: 1 µg/mL (≈ 1.71 µM)
MIC [8]: > 128 µg/mL
MIC [9]: 2 µg/mL (≈ 3.43 µM)
MIC [10]: 16 µg/mL (≈ 27.4 µM)
MIC [11]: > 128 µg/mL
MIC [14]: 0.5 µg/mL (≈ 0.857 µM)

Cc1cc(O)c2c(c1)[C@@H]1OC(=O)CN1C1=C2C(=O)c2cccc(O[C@H]3C[C@@H](O)[C@@H](O)[C@H](C)O3)c2C1=O [JADOMYCIN G]
MIC [1]: 64 µg/mL (≈ 130 µM)
MIC [2]: 32 µg/mL (≈ 64.8 µM)
MIC [3]: > 128 µg/mL
MIC [12]: > 128 µg/mL
MIC [4]: 64 µg/mL (≈ 130 µM)
MIC [5]: 2 µg/mL (≈ 4.05 µM)
MIC [13]: > 128 µg/mL
MIC [6]: 64 µg/mL (≈ 130 µM)
MIC [7]: 32 µg/mL (≈ 64.8 µM)
MIC [8]: > 128 µg/mL
MIC [9]: 8 µg/mL (≈ 16.2 µM)
MIC [10]: 64 µg/mL (≈ 130 µM)
MIC [11]: > 128 µg/mL
MIC [14]: 32 µg/mL (≈ 64.8 µM)

Cc1cc(O)c2c(c1)[C@@H]1OC(=O)[C@H](CC(C)C)N1C1=C2C(=O)c2cccc(O[C@H]3C[C@@H](O)[C@@H](O)[C@H](C)O3)c2C1=O [JADOMYCIN L]
MIC [1]: < 1 µg/mL
MIC [2]: 8 µg/mL (≈ 14.6 µM)
MIC [3]: > 128 µg/mL
MIC [12]: 8 µg/mL (≈ 14.6 µM)
MIC [4]: 8 µg/mL (≈ 14.6 µM)
MIC [5]: < 1 µg/mL
MIC [13]: 8 µg/mL (≈ 14.6 µM)
MIC [6]: 16 µg/mL (≈ 29.1 µM)
MIC [7]: < 1 µg/mL
MIC [8]: > 128 µg/mL
MIC [9]: 4 µg/mL (≈ 7.28 µM)
MIC [10]: 16 µg/mL (≈ 29.1 µM)
MIC [11]: > 128 µg/mL
MIC [14]: 0.5 µg/mL (≈ 0.91 µM)

Cc1cc(O)c2c(c1)[C@@H]1NC(=O)C[C@@H](C(=O)O)N1C1=C2C(=O)c2cccc(O[C@H]3C[C@@H](O)[C@@H](O)[C@H](C)O3)c2C1=O [JADOMYCIN N]
MIC [1]: 32 µg/mL (≈ 58.1 µM)
MIC [2]: 16 µg/mL (≈ 29.1 µM)
MIC [3]: > 128 µg/mL
MIC [12]: > 128 µg/mL
MIC [4]: 8 µg/mL (≈ 14.5 µM)
MIC [5]: < 1 µg/mL
MIC [13]: 128 µg/mL (≈ 233 µM)
MIC [6]: 32 µg/mL (≈ 58.1 µM)
MIC [7]: 16 µg/mL (≈ 29.1 µM)
MIC [8]: > 128 µg/mL
MIC [9]: 8 µg/mL (≈ 14.5 µM)
MIC [10]: 32 µg/mL (≈ 58.1 µM)
MIC [11]: > 128 µg/mL
MIC [14]: 16 µg/mL (≈ 29.1 µM)

Cc1cc(O)c2c(c1)[C@@H]1OC(=O)[C@H](CO)N1C1=C2C(=O)c2cccc(O[C@H]3C[C@@H](O)[C@@H](O)[C@H](C)O3)c2C1=O [JADOMYCIN S]
MIC [2]: 8 µg/mL (≈ 15.3 µM)
MIC [3]: > 128 µg/mL
MIC [12]: 32 µg/mL (≈ 61.1 µM)
MIC [4]: 8 µg/mL (≈ 15.3 µM)
MIC [5]: 1 µg/mL (≈ 1.91 µM)
MIC [13]: 32 µg/mL (≈ 61.1 µM)
MIC [6]: 16 µg/mL (≈ 30.6 µM)
MIC [8]: > 128 µg/mL
MIC [9]: 4 µg/mL (≈ 7.64 µM)
MIC [10]: 32 µg/mL (≈ 61.1 µM)
MIC [11]: > 128 µg/mL
MIC [14]: 0.5 µg/mL (≈ 0.955 µM)

Cc1cc(O)c2c(c1)[C@@H]1OC(=O)[C@H]([C@H](C)O)N1C1=C2C(=O)c2cccc(O[C@H]3C[C@@H](O)[C@@H](O)[C@H](C)O3)c2C1=O [JADOMYCIN T]
MIC [1]: 8 µg/mL (≈ 14.9 µM)
MIC [2]: 4 µg/mL (≈ 7.44 µM)
MIC [3]: > 128 µg/mL
MIC [12]: 64 µg/mL (≈ 119 µM)
MIC [4]: 4 µg/mL (≈ 7.44 µM)
MIC [5]: < 1 µg/mL
MIC [13]: 32 µg/mL (≈ 59.5 µM)
MIC [6]: 8 µg/mL (≈ 14.9 µM)
MIC [7]: 8 µg/mL (≈ 14.9 µM)
MIC [8]: > 128 µg/mL
MIC [9]: 2 µg/mL (≈ 3.72 µM)
MIC [10]: 16 µg/mL (≈ 29.8 µM)
MIC [11]: > 128 µg/mL
MIC [14]: 1 µg/mL (≈ 1.86 µM)

Cc1cc(O)c2c(c1)[C@@H]1OC(=O)[C@H](Cc3ccc(O)cc3)N1C1=C2C(=O)c2cccc(O[C@H]3C[C@@H](O)[C@@H](O)[C@H](C)O3)c2C1=O [JADOMYCIN Y]
MIC [1]: 8 µg/mL (≈ 13.3 µM)
MIC [2]: 4 µg/mL (≈ 6.67 µM)
MIC [3]: > 128 µg/mL
MIC [4]: 4 µg/mL (≈ 6.67 µM)
MIC [5]: < 1 µg/mL
MIC [6]: 8 µg/mL (≈ 13.3 µM)
MIC [7]: 8 µg/mL (≈ 13.3 µM)
MIC [8]: > 128 µg/mL
MIC [9]: 2 µg/mL (≈ 3.34 µM)
MIC [10]: 16 µg/mL (≈ 26.7 µM)
MIC [11]: > 128 µg/mL
